≈ marks a conversion by molar mass, not a printed value.
Legend:
Assay type in all cases: functional
Nakaseomyces glabratus [1] = assay: Antifungal activity against Candida glabrata PMC 0807 after 48 hrs by CLSI broth microdilution method; details: PMC 0807, 48 h
How it was run: (§1)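 Yeast CLSI broth microdilution (M27-A3). Compounds dissolved in DMSO at 100× the top test concentration, then diluted as serial two-fold dilutions in RPMI 1640 to final 0.125–64. Inoculum was 1.0–1.5 × 10^3 cells mL−1, incubated at 35 °C and read for growth at 48 h. MIC is the lowest concentration giving ≥50% growth inhibition versus growth control. Reported as the median of five replicates and as the geometric mean.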

Pichia kudriavzevii [2] = assay: Antifungal activity against Candida krusei PMC 0613 after 48 hrs by CLSI broth microdilution method; details: PMC 0613, 48 h; how it was run: as §1
[3] = tested on: Trichophyton mentagrophytes; assay: Antifungal activity against Trichophyton mentagrophytes PMC 6515 after 72 hrs by CLSI broth microdilution method; details: PMC 6515, 72 h
How it was run: (§2)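 Dermatophytes tested by CLSI broth microdilution for filamentous fungi (M38-A2). Serial two-fold dilutions of DMSO-dissolved compound in RPMI 1640, final 0.125–64. Inoculum was 0.4–5 × 10^4 CFU mL−1, incubated at 35 °C and read at 72 h. MIC80 is the lowest concentration giving ≥80% growth inhibition versus growth control. Median of five replicates, plus geometric mean.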

Candida albicans [4] = assay: Antifungal activity against Candida albicans ATCC 24433 after 48 hrs by CLSI broth microdilution method; details: ATCC 24433, 48 h; how it was run: as §1
Cryptococcus neoformans [5] = assay: Antifungal activity against Cryptococcus neoformans PMC 2107 after 72 hrs by CLSI broth microdilution method; details: PMC 2107, 72 h
How it was run: (§3)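 Cryptococcus neoformans tested by CLSI broth microdilution in RPMI 1640, with serial two-fold dilutions from DMSO stocks at 100× the top concentration, final 0.125–64. Inoculum was 1.0–1.5 × 10^3 cells mL−1 at 35 °C, with growth read at 72 h. MIC is the lowest concentration with ≥50% growth inhibition versus control. Median of five replicates, plus geometric mean.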

Pichia kudriavzevii [6] = assay: Antifungal activity against Candida krusei DSM 6128 after 48 hrs by CLSI broth microdilution method; details: DSM 6128, 48 h; how it was run: as §1
Candida albicans [7] = assay: Antifungal activity against Candida albicans ATCC 10261 after 48 hrs by CLSI broth microdilution method; details: ATCC 10261, 48 h; how it was run: as §1
Candida tropicalis [8] = assay: Antifungal activity against Candida tropicalis DSM 11953 after 48 hrs by CLSI broth microdilution method; details: DSM 11953, 48 h; how it was run: as §1
[9] = tested on: Trichophyton mentagrophytes; assay: Antifungal activity against Trichophyton mentagrophytes PMC 6552 after 72 hrs by CLSI broth microdilution method; details: PMC 6552, 72 h; how it was run: as §2
Cryptococcus neoformans [10] = assay: Antifungal activity against Cryptococcus neoformans PMC 2136 after 72 hrs by CLSI broth microdilution method; details: PMC 2136, 72 h; how it was run: as §3
Nannizzia gypsea [11] = assay: Antifungal activity against Microsporum gypseum PMC 7331 after 72 hrs by CLSI broth microdilution method; details: PMC 7331, 72 h; how it was run: as §2
Cryptococcus neoformans [12] = assay: Antifungal activity against Cryptococcus neoformans DSM 11959 after 72 hrs by CLSI broth microdilution method; details: DSM 11959, 72 h; how it was run: as §3
[13] = tested on: Trichophyton mentagrophytes; assay: Antifungal activity against Trichophyton mentagrophytes PMC 6509 after 72 hrs by CLSI broth microdilution method; details: PMC 6509, 72 h; how it was run: as §2
Cryptococcus neoformans [14] = assay: Antifungal activity against Cryptococcus neoformans PMC 2123 after 72 hrs by CLSI broth microdilution method; details: PMC 2123, 72 h; how it was run: as §3
Nannizzia gypsea [15] = assay: Antifungal activity against Microsporum gypseum DSM 3824 after 72 hrs by CLSI broth microdilution method; details: DSM 3824, 72 h; how it was run: as §2
[16] = tested on: Trichophyton mentagrophytes; assay: Antifungal activity against Trichophyton mentagrophytes PMC 6531 after 72 hrs by CLSI broth microdilution method; details: PMC 6531, 72 h; how it was run: as §2
Candida albicans [17] = assay: Antifungal activity against Candida albicans ATCC 90028 after 48 hrs by CLSI broth microdilution method; details: ATCC 90028, 48 h; how it was run: as §1
Candida albicans [18] = assay: Antifungal activity against Candida albicans ATCC 10231 after 48 hrs by CLSI broth microdilution method; details: ATCC 10231, 48 h; how it was run: as §1
Cryptococcus neoformans [19] = assay: Antifungal activity against Cryptococcus neoformans PMC 2102 after 72 hrs by CLSI broth microdilution method; details: PMC 2102, 72 h; how it was run: as §3
Candida albicans [20] = assay: Antifungal activity against Candida albicans PMC 1011 after 48 hrs by CLSI broth microdilution method; details: PMC 1011, 48 h; how it was run: as §1
Cryptococcus neoformans [21] = assay: Antifungal activity against Cryptococcus neoformans PMC 2111 after 72 hrs by CLSI broth microdilution method; details: PMC 2111, 72 h; how it was run: as §3
Nannizzia gypsea [22] = assay: Antifungal activity against Microsporum gypseum PMC 7303 after 72 hrs by CLSI broth microdilution method; details: PMC 7303, 72 h; how it was run: as §2
Candida tropicalis [23] = assay: Antifungal activity against Candida tropicalis PMC 0910 after 48 hrs by CLSI broth microdilution method; details: PMC 0910, 48 h; how it was run: as §1
Cryptococcus neoformans [24] = assay: Antifungal activity against Cryptococcus neoformans PMC 2103 after 72 hrs by CLSI broth microdilution method; details: PMC 2103, 72 h; how it was run: as §3
Candida albicans [25] = assay: Antifungal activity against Candida albicans ATCC 3153 after 48 hrs by CLSI broth microdilution method; details: ATCC 3153, 48 h; how it was run: as §1
[26] = tested on: Trichophyton mentagrophytes; assay: Antifungal activity against Trichophyton mentagrophytes PMC 6503 after 72 hrs by CLSI broth microdilution method; details: PMC 6503, 72 h; how it was run: as §2
Candida parapsilosis [27] = assay: Antifungal activity against Candida parapsilosis DSM 11224 after 48 hrs by CLSI broth microdilution method; details: Lodderomyces parapsilosis, DSM 11224, 48 h; how it was run: as §1
Candida albicans [28] = assay: Antifungal activity against Candida albicans ATCC 20891 after 48 hrs by CLSI broth microdilution method; details: ATCC 20891, 48 h; how it was run: as §1
Candida parapsilosis [29] = assay: Antifungal activity against Candida parapsilosis ATCC 22019 after 48 hrs by CLSI broth microdilution method; details: Lodderomyces parapsilosis, ATCC 22019, 48 h; how it was run: as §1
Nakaseomyces glabratus [30] = assay: Antifungal activity against Candida glabrata PMC 0805 after 48 hrs by CLSI broth microdilution method; details: PMC 0805, 48 h; how it was run: as §1
Candida albicans [31] = assay: Antifungal activity against Candida albicans ATCC 76615 after 48 hrs by CLSI broth microdilution method; details: ATCC 76615, 48 h; how it was run: as §1
Cryptococcus neoformans [32] = assay: Antifungal activity against Cryptococcus neoformans PMC 2115 after 72 hrs by CLSI broth microdilution method; details: PMC 2115, 72 h; how it was run: as §3
[33] = tested on: Trichophyton mentagrophytes; assay: Antifungal activity against Trichophyton mentagrophytes DSM 4870 after 72 hrs by CLSI broth microdilution method; details: DSM 4870, 72 h; how it was run: as §2

Compound `O=C(OC(Cn1ccnc1)c1ccc(F)cc1)N1CCN(C(=O)c2ccco2)CC1` (stereo unspecified) has an MIC50 (Nakaseomyces glabratus [1]) of 128 µg/mL (≈ 310 µM), an MIC50 (Pichia kudriavzevii [2]) of 32 µg/mL (≈ 77.6 µM) and an MIC80 [3] of 128 µg/mL (≈ 310 µM). The MIC50 (Candida albicans [4]) was 128 µg/mL (≈ 310 µM), the MIC50 (Cryptococcus neoformans [5]) was 128 µg/mL (≈ 310 µM) and the MIC50 (Pichia kudriavzevii [6]) was 128 µg/mL (≈ 310 µM). For the same compound, the MIC50 (Candida albicans [7]) was 128 µg/mL (≈ 310 µM), the MIC50 (Candida tropicalis [8]) was 64 µg/mL (≈ 155 µM) and the MIC80 [9] was 128 µg/mL (≈ 310 µM). The MIC50 (Cryptococcus neoformans [10]) was 64 µg/mL (≈ 155 µM), the MIC80 (Nannizzia gypsea [11]) was 128 µg/mL (≈ 310 µM) and the MIC50 (Cryptococcus neoformans [12]) was 64 µg/mL (≈ 155 µM). For the same compound, the MIC80 [13] was 64 µg/mL (≈ 155 µM), the MIC50 (Cryptococcus neoformans [14]) was 128 µg/mL (≈ 310 µM) and the MIC80 (Nannizzia gypsea [15]) was 128 µg/mL (≈ 310 µM). The MIC80 [16] was 64 µg/mL (≈ 155 µM), the MIC50 (Candida albicans [17]) was 32 µg/mL (≈ 77.6 µM) and the MIC50 (Candida albicans [18]) was 64 µg/mL (≈ 155 µM). The MIC50 (Cryptococcus neoformans [19]) was 128 µg/mL (≈ 310 µM), the MIC50 (Candida albicans [20]) was 32 µg/mL (≈ 77.6 µM) and the MIC50 (Cryptococcus neoformans [21]) was 128 µg/mL (≈ 310 µM). It also gave an MIC80 (Nannizzia gypsea [22]) of 128 µg/mL (≈ 310 µM), an MIC50 (Candida tropicalis [23]) of 128 µg/mL (≈ 310 µM) and an MIC50 (Cryptococcus neoformans [24]) of 64 µg/mL (≈ 155 µM). It also gave an MIC50 (Candida albicans [25]) of 128 µg/mL (≈ 310 µM), an MIC80 [26] of 128 µg/mL (≈ 310 µM) and an MIC50 (Candida parapsilosis [27]) of 32 µg/mL (≈ 77.6 µM). The MIC50 (Candida albicans [28]) was 128 µg/mL (≈ 310 µM), the MIC50 (Candida parapsilosis [29]) was 16 µg/mL (≈ 38.8 µM) and the MIC50 (Nakaseomyces glabratus [30]) was 32 µg/mL (≈ 77.6 µM). It also gave an MIC50 (Candida albicans [31]) of 128 µg/mL (≈ 310 µM), an MIC50 (Cryptococcus neoformans [32]) of 128 µg/mL (≈ 310 µM) and an MIC80 [33] of 128 µg/mL (≈ 310 µM).

`CCS(=O)(=O)N1CCN(c2ccc(NC(=O)OC(Cn3ccnc3)c3ccc(F)cc3)cc2)CC1` (stereo unspecified) gave an MIC50 (Nakaseomyces glabratus [1]) of 128 µg/mL (≈ 255 µM), an MIC50 (Pichia kudriavzevii [2]) of 128 µg/mL (≈ 255 µM) and an MIC80 [3] of 128 µg/mL (≈ 255 µM). It also gave an MIC50 (Candida albicans [4]) of 128 µg/mL (≈ 255 µM), an MIC50 (Cryptococcus neoformans [5]) of 8 µg/mL (≈ 15.9 µM) and an MIC50 (Pichia kudriavzevii [6]) of 128 µg/mL (≈ 255 µM). For the same compound, the MIC50 (Candida albicans [7]) was 128 µg/mL (≈ 255 µM), the MIC50 (Candida tropicalis [8]) was 128 µg/mL (≈ 255 µM) and the MIC80 [9] was 128 µg/mL (≈ 255 µM). The MIC50 (Cryptococcus neoformans [10]) was 16 µg/mL (≈ 31.9 µM), the MIC80 (Nannizzia gypsea [11]) was 128 µg/mL (≈ 255 µM) and the MIC50 (Cryptococcus neoformans [12]) was 16 µg/mL (≈ 31.9 µM). For the same compound, the MIC80 [13] was 128 µg/mL (≈ 255 µM), the MIC50 (Cryptococcus neoformans [14]) was 32 µg/mL (≈ 63.8 µM) and the MIC80 (Nannizzia gypsea [15]) was 128 µg/mL (≈ 255 µM). It also gave an MIC80 [16] of 128 µg/mL (≈ 255 µM), an MIC50 (Candida albicans [17]) of 128 µg/mL (≈ 255 µM) and an MIC50 (Candida albicans [18]) of 128 µg/mL (≈ 255 µM). It also gave an MIC50 (Cryptococcus neoformans [19]) of 16 µg/mL (≈ 31.9 µM), an MIC50 (Candida albicans [20]) of 128 µg/mL (≈ 255 µM) and an MIC50 (Cryptococcus neoformans [21]) of 16 µg/mL (≈ 31.9 µM). The MIC80 (Nannizzia gypsea [22]) was 128 µg/mL (≈ 255 µM), the MIC50 (Candida tropicalis [23]) was 128 µg/mL (≈ 255 µM) and the MIC50 (Cryptococcus neoformans [24]) was 16 µg/mL (≈ 31.9 µM). For the same compound, the MIC50 (Candida albicans [25]) was 128 µg/mL (≈ 255 µM), the MIC80 [26] was 128 µg/mL (≈ 255 µM) and the MIC50 (Candida parapsilosis [27]) was 128 µg/mL (≈ 255 µM). It also gave an MIC50 (Candida albicans [28]) of 128 µg/mL (≈ 255 µM), an MIC50 (Candida parapsilosis [29]) of 128 µg/mL (≈ 255 µM) and an MIC50 (Nakaseomyces glabratus [30]) of 128 µg/mL (≈ 255 µM). It also gave an MIC50 (Candida albicans [31]) of 128 µg/mL (≈ 255 µM), an MIC50 (Cryptococcus neoformans [32]) of 32 µg/mL (≈ 63.8 µM) and an MIC80 [33] of 128 µg/mL (≈ 255 µM).
